Series [1] can be described thus: Cytotoxicity against human HepG2 cells supplemented with fresh medium containing compound every 3 days for 9 days measured post-last dose by MTT assay. In kind it is cell-based. The essentials:
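HepG2 cells were exposed to compound for 3 or 9 days and viability was read by MTT assay. CC50 is the concentration causing 50% cytotoxicity. Results are mean ± SD of three experiments.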
(Tetrazolium dyes change colour on reduction, which living cells bring about.)

For series [2], the system named is Hepatitis B virus. In words: Antiviral activity against Hepatitis B virus infected in human HepG2.2.15 cells assessed as inhibition of HBsAg secretion at 20 uM supplemented with fresh medium containing compound every 3 days for 6 days and measured on day 9 by ELISA relative to control. Type of series: functional. An outline of the steps:
(§1)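 HepG2.2.15 cells were exposed to compound for up to 9 days. The initial screen used 20 µM for 9 days, with lamivudine (20 µM) as positive control. Follow-up used 10, 20 or 40 µM sampled at days 3, 6 and 9. HBsAg and HBeAg were quantified in culture supernatant by ELISA and compared with a no-drug control. Results are mean ± SD of three experiments.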
(In an ELISA, binding on a coated surface is turned into a signal by an enzyme label.)

For series [3], the system named is Hepatitis B virus. Briefly: Antiviral activity against Hepatitis B virus infected in human HepG2.2.15 cells assessed as inhibition of HBeAg secretion at 20 uM supplemented with fresh medium containing compound every 3 days for 6 days and measured on day 9 by ELISA relative to control. Type of series: functional. An outline of the steps: as §1
The subject of series [4] is Hepatitis B virus. Briefly: Antiviral activity against Hepatitis B virus infected in human HepG2.2.15 cells assessed as inhibition of extracellular HBV DNA replication at 20 uM supplemented with fresh medium containing compound every 3 days for 6 days measured post-last dose by FQ-PCR analysis relative to control. In kind it is functional. An outline of the steps:
(§2)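 HepG2.2.15 cultures were treated at 10, 20 or 40 µM for 3, 6 and 9 days. Both intracellular and extracellular HBV DNA levels were then determined and compared with untreated cells.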

Series [5] relates to Hepatitis B virus. In words: Antiviral activity against Hepatitis B virus infected in human HepG2.2.15 cells assessed as inhibition of intracellular HBV DNA replication at 20 uM supplemented with fresh medium containing compound every 3 days for 6 days measured post-last dose by FQ-PCR analysis relative to control. In kind it is functional. An outline of the steps:
as §2

Series [6] has as its system Hepatitis B virus. In words: Antiviral activity against lamivudine-resistant Hepatitis B virus harboring L180M/M204V mutant infected in human HepG2.2.15 cells assessed as inhibition of extracellular HBV DNA replication at 20 uM supplemented with fresh medium containing compound every 3 days for 6 days measured post-last dose by FQ-PCR analysis relative to control. In kind it is functional. An outline of the steps: (§3)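 Lamivudine-resistant cell line transfected with the L180M/M204V mutant, exposed to 10, 20 or 40 µM for 3, 6 or 9 days. Intracellular and extracellular HBV DNA levels measured.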

In series [7] the test system is Hepatitis B virus. Briefly: Antiviral activity against lamivudine-resistant Hepatitis B virus harboring L180M/M204V mutant infected in human HepG2.2.15 cells assessed as inhibition of intracellular HBV DNA replication at 20 uM measured on day 3 by FQ-PCR analysis relative to control. The note with it: HepG2.2.15, 72 h. In kind it is functional. The essentials: as §3

Series [8] has as its system Hepatitis B virus. In words: Antiviral activity against Hepatitis B virus infected in human HepG2.2.15 cells assessed as inhibition of intracellular HBV DNA replication at 20 uM measured on day 3 by FQ-PCR analysis relative to control. In kind it is functional. The note with it: HepG2.2.15, 72 h. The essentials:
as §2

Series [9] deals with Hepatitis B virus. In words: Antiviral activity against Hepatitis B virus infected in human HepG2.2.15 cells assessed as inhibition of intracellular HBV DNA replication at 20 uM supplemented with fresh medium containing compound every 3 days for 9 days measured post-last dose by FQ-PCR analysis relative to control. In kind it is functional. The essentials: as §2
Series [10] relates to Hepatitis B virus. Briefly: Antiviral activity against lamivudine-resistant Hepatitis B virus harboring L180M/M204V mutant infected in human HepG2.2.15 cells assessed as inhibition of intracellular HBV DNA replication at 20 uM supplemented with fresh medium containing compound every 3 days for 9 days measured post-last dose by FQ-PCR analysis relative to control. In kind it is functional. An outline of the steps:
as §3

Series [11] deals with Hepatitis B virus. In words: Antiviral activity against lamivudine-resistant Hepatitis B virus harboring L180M/M204V mutant infected in human HepG2.2.15 cells assessed as inhibition of intracellular HBV DNA replication at 20 uM supplemented with fresh medium containing compound every 3 days for 6 days measured post-last dose by FQ-PCR analysis relative to control. Type of series: functional. An outline of the steps:
as §3

Series [12] relates to Hepatitis B virus. In words: Antiviral activity against lamivudine-resistant Hepatitis B virus harboring L180M/M204V mutant infected in human HepG2.2.15 cells assessed as inhibition of extracellular HBV DNA replication at 20 uM measured on day 3 by FQ-PCR analysis relative to control. The note with it: HepG2.2.15, 72 h. Type of series: functional. The essentials:
as §3

Series [13] has as its system Hepatitis B virus. Briefly: Antiviral activity against Hepatitis B virus infected in human HepG2.2.15 cells assessed as inhibition of extracellular HBV DNA replication at 20 uM measured on day 3 by FQ-PCR analysis relative to control. In kind it is functional. The note with it: HepG2.2.15, 72 h. An outline of the steps: as §2
Series [14] has as its system Hepatitis B virus. Briefly: Antiviral activity against lamivudine-resistant Hepatitis B virus harboring L180M/M204V mutant infected in human HepG2.2.15 cells assessed as inhibition of extracellular HBV DNA replication at 20 uM supplemented with fresh medium containing compound every 3 days for 9 days measured post-last dose by FQ-PCR analysis relative to control. In kind it is functional. The essentials: as §3

In series [15] the test system is Hepatitis B virus. In words: Antiviral activity against Hepatitis B virus infected in human HepG2.2.15 cells assessed as inhibition of extracellular HBV DNA replication at 20 uM supplemented with fresh medium containing compound every 3 days for 9 days measured post-last dose by FQ-PCR analysis relative to control. In kind it is functional. An outline of the steps: as §2

A value given as a limit tells only on which side of the number the result lay.

As for `CNc1ncnc2c1nnn2[C@@H]1O[C@H](CO)[C@@H](O)[C@@]1(C)F`, in [1], the cytotoxic concentration (CC50) at 216 h is more than 600 µM. The figures for the “inhibition (INH)” value in the series on Hepatitis B virus [2] and with Hepatitis B virus [3] were 20.1% and 24.4%, respectively.

Take `C[C@@]1(F)[C@H](O)[C@@H](CO)O[C@H]1n1nnc2c(NCc3ccccc3)ncnc21`: the CC50 at 216 h in [1] was more than 600 µM. Further, the “inhibition (INH)” value is reported as 8.5% with Hepatitis B virus [2] and 11.9% in the series with Hepatitis B virus [3].

In turn, `C[C@@]1(F)[C@H](O)[C@@H](CO)O[C@H]1n1nnc2c(Nc3ccccc3)ncnc21` had a half-maximal cytotoxic concentration (CC50) at 216 h in series [1] of 501 µM. Besides, the “inhibition (INH)” value was 14.8% with Hepatitis B virus [2] and 17.7% with Hepatitis B virus [3].

For the compound `Nc1ccn([C@@H]2CS[C@H](CO)O2)c(=O)n1` [LAMIVUDINE], the “inhibition (INH)” value in the series with Hepatitis B virus [4] was determined as 54.1%; in the series on Hepatitis B virus [5], 69.7%; with Hepatitis B virus [6], 8.4%; in the series with Hepatitis B virus [9] it was 77.9%; in the series on Hepatitis B virus [2] it was 42.4%; with Hepatitis B virus [3], 39.6%. The “inhibition (INH)” value with Hepatitis B virus [10] was found to be 11.2%; in the series with Hepatitis B virus [11] it was 7.9%; with Hepatitis B virus [14], 19.3%; with Hepatitis B virus [15], 78.6%. Further, the inhibition at 20 µM in the series with Hepatitis B virus [7] turned out to be 6.3%; in the series with Hepatitis B virus [8], 47.4%; with Hepatitis B virus [12] it was 4.1%; with Hepatitis B virus [13], 32.7%.

Compound `CCCCNc1ncnc2c1nnn2[C@@H]1O[C@H](CO)[C@@H](O)[C@@]1(C)F` yielded a CC50 at 216 h in series [1] of more than 600 µM. Further, the results for the “inhibition (INH)” value with Hepatitis B virus [2] and with Hepatitis B virus [3] were 17% and 11.6%, respectively.

For `C[C@@]1(F)[C@H](O)[C@@H](CO)O[C@H]1n1nnc2c(NC3CC3)ncnc21`, the CC50 at 216 h in series [1] is more than 600 µM. For the same compound, the entries for the “inhibition (INH)” value in the series on Hepatitis B virus [2] and in the series with Hepatitis B virus [3] were 11.4% and 16.7%, respectively.

The compound `C[C@@]1(F)[C@H](O)[C@@H](CO)O[C@H]1n1nnc2c(=O)[nH]cnc21` registered a CC50 at 216 h in [1] of more than 600 µM. Also, the “inhibition (INH)” value with Hepatitis B virus [2] is on record as 8.5%; with Hepatitis B virus [3] it was 7.4%.

For the compound `C[C@@]1(F)[C@H](O)[C@@H](CO)O[C@H]1n1nnc2c(N)ncnc21`, the CC50 at 216 h in [1] is more than 600 µM. Further, the “inhibition (INH)” value with Hepatitis B virus [2] is on record as 9.9%; in the series with Hepatitis B virus [3] it was 10%.

The term CC50 denotes the concentration at which the toxic effect on the cells reaches its halfway point. A higher CC50 goes with better tolerance by the cells. The term inhibition denotes the relative decrease from the control value, in per cent.

Values taken from ChEMBL document CHEMBL4340532, “Design, synthesis, and biological evaluation of novel 2'-deoxy-2'-fluoro-2'-C-methyl 8-azanebularine derivatives as potent anti-HBV agents” (Bioorg Med Chem Lett, 2019).
